Reference: publication PMC7797712 (Medicinal Chemistry Research, 2021)

Legend:
AML12HBV10 cells = assay: Cytotoxicity assay in AML12HBV10 cells; assay type: cell-based, mouse
How it was run: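 Cells treated in tetracycline-free medium, as in the antiviral assay, with twofold serial dilution from 50 to 1.56 µM for 48 h. Viability checked by microscopy and measured by MTT. CC50 = concentration reducing viability by 50%.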

[1] = test system: HBV replication in HepDES19 cells; assay: Antiviral assay in HepDES19 cells; assay type: cell-based; conditions: Hepatitis B virus, HepDES19, read-out: EC50, inhibition of HBV-DNA replication
How it was run: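 HepG2-derived line with a tetracycline-inducible, envelope-deficient HBV genome; seeded in 24-well plates and kept tetracycline-free for 2 days. Then mock or twofold serial dilution for a further 4 days. Cytoplasmic HBV core DNA extracted and measured by qPCR. EC50 from regression on biologically triplicate experiments, two independent experiments.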

[2] = test system: cytoplasmic HBV-DNA replication in AML12HBV10 cells; assay: Antiviral assay in AML12HBV10 cells; assay type: cell-based, hepatitis B virus; conditions: for Anti-HBV potency compared with 27 (58031), in words: SAR statement of the text
How it was run: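 AML12-derived mouse hepatocyte line carrying a tetracycline-inducible, envelope-deficient HBV genome; seeded at 2 × 10^4 cells/well in tetracycline-free medium. Next day, mock or twofold serial dilution (10 to 0.08 µM) for 48 h. Cells lysed in Tris-HCl pH 7.5/EDTA/NaCl/1% NP-40. Half the lysate NaOH-denatured, neutralised, dot-blotted and hybridised with 32P-labelled HBV minus-strand riboprobe. Phosphorimager quantification; EC50 = concentration reducing HBV DNA by 50%.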

HBV core protein = HBV core protein (Hepatitis B virus genotype D subtype ayw, UniProt P03146); assay: Western blot assay of HBV core protein dephosphorylation in AML12HBV_DE11 cells; assay type: cell-based; conditions: 30 h, ENAN-34017 2 µM, Bay 41-4109 2 µM, entecavir 1 µM
How it was run: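 Controls: cells kept with tetracycline, or tetracycline-free and mock treated. Test cells tetracycline-free, treated 30 h, then lysed in LDS loading buffer and boiled 100 °C for 20 min. Run on 12% Bis-Tris gel in MOPS buffer, transferred to PVDF. Hyper-phosphorylated and dephosphorylated/hypophosphorylated core protein detected by western blot; β-actin loading control.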

Chain of HBV core protein (P03146 whole entry): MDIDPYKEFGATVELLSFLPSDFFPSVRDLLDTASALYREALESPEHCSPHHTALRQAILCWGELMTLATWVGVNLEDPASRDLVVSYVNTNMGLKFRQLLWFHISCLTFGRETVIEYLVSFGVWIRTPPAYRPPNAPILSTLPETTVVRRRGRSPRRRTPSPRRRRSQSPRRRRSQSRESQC

Compound | Effect on Cp dephosphorylation (HBV core protein) | Anti-HBV potency compared with 27 (58031), in words ([2]; AML12HBV10 cells) | further results
O=C1CCN(C(=O)Nc2ccc(F)c(Cl)c2)CN1Cc1ccc(F)cc1F [Compound 27, N-(3-chloro-4-fluorophenyl)-3-(2,4-difluorobenzyl)-4-oxotetrahydropyrimidine-1(2H)-carboxamide] | inhibited Cp dephosphorylation | – | Cytotoxicity at 50 μM (AML12HBV10 cells): no cytotoxicity; EC50 [1]: 840 nM; EC50 (50% inhibitory concentration of cytoplasmic HBV-DNA replication) ([2]; AML12HBV10 cells, 48 h treatment, dot-blot hybridization): submicromolar; Potency increase relative to 21 ([2]; AML12HBV10 cells, EC50 ratio): fourfold potency increase; EC50 ([2]; Hepatitis B virus, AML12HBV10, 48 h, read-out: EC50 (50% inhibitory concentration of cytoplasmic HBV-DNA replication)): 520 nM
O=C(NC1CN(C(=O)Nc2ccc(F)c(Cl)c2)CN(Cc2ccc(F)cc2F)C1=O)c1ccc(F)cc1F (stereo not shown) [Compound 53, N-(3-chloro-4-fluorophenyl)-5-(2,4-difluorobenzamido)-3-(2,4-difluorobenzyl)-4-oxotetrahydropyrimidine-1(2H)-carboxamide] | – | comparable or slightly better potencies | –
Cc1ccc(S(=O)(=O)NC2CN(C(=O)Nc3ccc(F)c(Cl)c3)CN(Cc3ccc(F)cc3F)C2=O)cc1 (stereo not shown) [Compound 54, N-(3-chloro-4-fluorophenyl)-3-(2,4-difluorobenzyl)-5-(4-methylphenylsulfonamido)-4-oxotetrahydropyrimidine-1(2H)-carboxamide] | – | comparable or slightly better potencies | –
C=CC(=O)NC1CN(C(=O)Nc2ccc(F)c(Cl)c2)CN(Cc2ccc(F)cc2F)C1=O (stereo not shown) [Compound 55, 5-acrylamido-N-(3-chloro-4-fluorophenyl)-3-(2,4-difluorobenzyl)-4-oxotetrahydropyrimidine-1(2H)-carboxamide] | – | comparable or slightly better potencies | –
C=C1[C@H](CO)[C@@H](O)C[C@@H]1n1cnc2c(=O)[nH]c(N)nc21 [entecavir, reference compound] | did not affect Cp dephosphorylation | – | –
